According to publication PMC4212002 (Molecular Pharmaceutics, 2014):
Positions of bridges follow the written chain, without caps; N, C: chain ends. Residues, ends and D or L forms follow the SMILES beside them.

Columns and labels:
[1] = tested on: integrin α5β1; details: cited from earlier work
[2] = tested on: integrin αvβ5; details: cited from earlier work
[3] = tested on: integrin αiibβ3; details: cited from earlier work
[4] = target: integrin αvβ3 (Homo sapiens, UniProt P05106+P06756); details: cited from earlier work
[5] = tested on: integrin αvβ3 (U87MG cells); details: read-out: U87MG IC50; binding to U87MG cells; ref 22 and 23; cited from earlier work
[6] = tested on: U87MG tumor-bearing mice; experiment: Small animal PET imaging quantification; assay type: in vivo, mouse; details: U87MG xenograft mice, within 2 h p.i.
Method in brief: (§1)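 Female nude mice carried s.c. U87MG shoulder xenografts of 0.5–1 cm, n = 4 per group. About 3.7 MBq (100 μCi) of radiotracer was given via tail vein, with or without ~330 μg c(RGDyK) coinjected. Mice were scanned on a small-animal PET at 0.5, 1 and 2 h p.i. under isoflurane (5% induction, 2% maintenance in 100% O2). Images were reconstructed by OSEM 2D and regional uptake quantified as %ID/g.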

[7] = Small animal PET imaging quantification; assay type: in vivo, mouse; details: mouse, tumor, iv, 3.7 MBq, total radioactivity
Method in brief: as §1

[8] = tested on: U87MG tumor-bearing mice; experiment: Biodistribution study; assay type: in vivo, mouse; details: U87MG xenograft nude mice, i.v., 2.5 h p.i., mean ± SD n = 4
Method in brief: (§2)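 Female athymic nude mice bore s.c. right-shoulder xenografts (~1 × 10^7 U87MG cells in 100 μL PBS, grown 2–3 weeks to 0.5–1 cm). The radiofluorinated peptide (1.85–3.7 MBq) was given via tail vein; mice were killed 0.5–2.5 h p.i. Tissues were weighed and γ-counted and expressed as %ID/g, n = 4 per group. A blocking group was coinjected with 330 μg c(RGDyK) and examined at 2.5 h.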

[9] = Biodistribution study; assay type: in vivo, mouse; details: nude, mouse, iv, total radioactivity
Method in brief: as §2

[10] = In vitro stability in PBS buffer; assay type: physicochemical; details: 0.01 M PBS pH 7.4, 1 h, room temperature, 3.7–5.55 MBq, radio-HPLC
Method in brief: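 The radiotracer was reconstituted in PBS and sterile-filtered (0.22 μm) before incubation. After incubation, samples were analysed by radio-HPLC. Percent intact peptide was obtained by quantifying the peaks for intact peptide and for degradation products.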

[11] = tested on: U87MG cells; experiment: U87MG cell uptake assay; assay type: cell-based, human; details: for cell uptake (% of added radioactivity): 37 kBq/well, mean ± SD, triplicate
Method in brief: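 U87MG cells were grown in high-glucose DMEM with 10% FBS and 1% pen-strep (37 °C, 5% CO2) and trypsinised at 70–80% confluence. Cells (1 × 10^5/well) attached overnight and were PBS-washed, then exposed to 37 kBq radiotracer per well in medium ± 2 μg/well c(RGDyK) at 37 or 4 °C for 15–120 min. Cells were washed, lysed in 1.0 M NaOH and γ-counted as % added activity. Two experiments, triplicate wells.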

integrin αvβ3, sequence (P06756 31-889): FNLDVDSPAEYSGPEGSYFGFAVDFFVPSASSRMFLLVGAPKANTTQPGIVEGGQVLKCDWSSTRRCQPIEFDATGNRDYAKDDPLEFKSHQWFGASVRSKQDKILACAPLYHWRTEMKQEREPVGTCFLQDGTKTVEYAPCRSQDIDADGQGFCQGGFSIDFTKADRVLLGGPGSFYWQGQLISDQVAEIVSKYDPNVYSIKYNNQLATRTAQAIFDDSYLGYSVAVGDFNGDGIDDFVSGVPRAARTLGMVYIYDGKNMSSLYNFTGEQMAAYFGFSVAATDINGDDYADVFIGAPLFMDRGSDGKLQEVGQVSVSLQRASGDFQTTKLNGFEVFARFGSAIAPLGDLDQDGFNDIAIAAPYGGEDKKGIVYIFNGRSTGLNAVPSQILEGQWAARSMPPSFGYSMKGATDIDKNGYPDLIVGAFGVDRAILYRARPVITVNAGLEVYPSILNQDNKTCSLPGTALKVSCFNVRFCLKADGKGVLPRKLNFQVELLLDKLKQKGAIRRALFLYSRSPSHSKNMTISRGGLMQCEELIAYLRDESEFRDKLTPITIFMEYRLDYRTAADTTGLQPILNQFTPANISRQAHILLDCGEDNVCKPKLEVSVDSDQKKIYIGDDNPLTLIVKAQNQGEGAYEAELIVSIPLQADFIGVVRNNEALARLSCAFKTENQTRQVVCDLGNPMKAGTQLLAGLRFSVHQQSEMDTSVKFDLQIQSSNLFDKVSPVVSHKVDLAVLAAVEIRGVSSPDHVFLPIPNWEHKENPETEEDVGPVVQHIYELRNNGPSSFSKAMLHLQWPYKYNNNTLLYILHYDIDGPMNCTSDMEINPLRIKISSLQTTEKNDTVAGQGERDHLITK
integrin αvβ3, sequence (P06756 891-992): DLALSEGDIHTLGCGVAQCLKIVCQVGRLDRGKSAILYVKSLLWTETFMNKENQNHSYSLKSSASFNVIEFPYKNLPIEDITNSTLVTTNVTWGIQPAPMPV
integrin αvβ3, sequence (P05106 27-718): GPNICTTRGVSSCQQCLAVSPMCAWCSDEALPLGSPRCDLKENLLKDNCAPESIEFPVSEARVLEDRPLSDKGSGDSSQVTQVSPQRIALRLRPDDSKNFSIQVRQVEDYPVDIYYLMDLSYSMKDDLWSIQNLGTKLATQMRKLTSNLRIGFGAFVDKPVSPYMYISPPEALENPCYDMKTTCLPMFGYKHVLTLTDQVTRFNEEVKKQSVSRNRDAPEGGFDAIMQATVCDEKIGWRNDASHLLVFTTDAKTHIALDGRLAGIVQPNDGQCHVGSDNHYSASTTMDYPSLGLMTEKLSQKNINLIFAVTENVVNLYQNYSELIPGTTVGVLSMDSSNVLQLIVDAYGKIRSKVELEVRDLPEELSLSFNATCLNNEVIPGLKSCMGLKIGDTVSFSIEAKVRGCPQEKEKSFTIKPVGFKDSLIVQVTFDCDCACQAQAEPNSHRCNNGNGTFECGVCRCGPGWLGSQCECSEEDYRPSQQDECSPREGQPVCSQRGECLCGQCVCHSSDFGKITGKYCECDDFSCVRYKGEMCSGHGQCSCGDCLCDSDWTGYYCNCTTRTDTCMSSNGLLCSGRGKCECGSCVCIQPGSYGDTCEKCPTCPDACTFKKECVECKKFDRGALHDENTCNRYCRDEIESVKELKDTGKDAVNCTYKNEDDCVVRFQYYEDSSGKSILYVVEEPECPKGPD

Structure (SMILES): CSCC[C@@H]1NC(=O)[C@H](CC(=O)O)NC(=O)CNC(=O)[C@H](CCCNC(=N)N)NC(=O)[C@H](C)NC(=O)[C@H](CCC(=O)O)NC(=O)[C@H](CCCNC(=N)N)NC(=O)[C@@H]2CSSC[C@@H]3NC(=O)[C@H](CO)NC(=O)[C@H]([C@@H](C)O)NC(=O)[C@@H]4CCCN4C(=O)[C@H](C)NC(=O)[C@H](Cc4c[nH]c5ccccc45)NC(=O)[C@H](CC(=O)O)NC(=O)CNC(=O)[C@H](CCCNC(=N)N)NC(=O)CNC(=O)[C@H](CCC(N)=O)NC(=O)[C@@H]4CCCN4C(=O)[C@@H](NC(=O)CN)CSSC[C@H](NC(=O)CNC(=O)[C@H](C)NC(=O)[C@H](CC(C)C)NC(=O)[C@H](CSSC[C@@H](C(=O)NCC(N)=O)NC(=O)[C@H]([C@@H](C)O)NC(=O)[C@H](CCCNC(=N)N)NC(=O)[C@@H]4CCCN4C1=O)NC(=O)[C@H](CC(=O)O)NC(=O)[C@H](CO)NC(=O)[C@H](CC(=O)O)NC(=O)[C@H](CCC(N)=O)NC(=O)[C@H](CO)NC3=O)C(=O)N[C@@H](C(C)C)C(=O)N2 [3-4A] (H-GCPQGRGDWAPTSCSQDSDCLAGCVCREARGDMPRTCG-NH2; disulfide 2-24, 14-26, 20-37; C-terminus assumed)
- binding affinity for integrin α5β1 [1]: lower affinity
- binding affinity to integrin αvβ5 [2]: high binding affinity
- binding affinity for integrin αiibβ3 [3]: lower affinity
- binding affinity to integrin αvβ3 [4]: high binding affinity
- IC50 [5]: 5 ± 2 nM

Structure (SMILES): CSCC[C@@H]1NC(=O)[C@H](CC(=O)O)NC(=O)CNC(=O)[C@H](CCCNC(=N)N)NC(=O)[C@H](C)NC(=O)[C@H](CCC(=O)O)NC(=O)[C@H](CCCNC(=N)N)NC(=O)[C@@H]2CSSC[C@@H]3NC(=O)[C@H](CO)NC(=O)[C@H]([C@@H](C)O)NC(=O)[C@@H]4CCCN4C(=O)[C@H](C)NC(=O)[C@H](Cc4c[nH]c5ccccc45)NC(=O)[C@H](CC(=O)O)NC(=O)CNC(=O)[C@H](CCCNC(=N)N)NC(=O)CNC(=O)[C@H](CCC(N)=O)NC(=O)[C@@H]4CCCN4C(=O)[C@@H](NC(=O)CNC(=O)C(C)F)CSSC[C@H](NC(=O)CNC(=O)[C@H](C)NC(=O)[C@H](CC(C)C)NC(=O)[C@H](CSSC[C@@H](C(=O)NCC(N)=O)NC(=O)[C@H]([C@@H](C)O)NC(=O)[C@H](CCCNC(=N)N)NC(=O)[C@@H]4CCCN4C1=O)NC(=O)[C@H](CC(=O)O)NC(=O)[C@H](CO)NC(=O)[C@H](CC(=O)O)NC(=O)[C@H](CCC(N)=O)NC(=O)[C@H](CO)NC3=O)C(=O)N[C@@H](C(C)C)C(=O)N2 (stereo partly shown) [^18F-FP–3-4A]
- in vivo defluorination (bone uptake on PET) [6]: no observable defluorination
- tissue uptake at 0.5 h [7]: 3.87 ± 0.66 %ID/g
- liver uptake [8]: 0.29 % ID/g
- tissue to tissue ratio at 0.5 h ([9]; tumor and blood): 5.94 ± 0.94
- tissue to tissue ratio at 1 h ([9]; tumor and blood): 4.39 ± 0.82
- tissue to tissue ratio at 2.5 h ([9]; tumor and blood): 3.12 ± 0.55
- tissue to tissue ratio at 0.5 h ([9]; tumor and kidney): 0.57 ± 0.19
- tissue to tissue ratio at 1 h ([9]; tumor and kidney): 0.6 ± 0.12
- tissue to tissue ratio at 2.5 h ([9]; tumor and kidney): 0.72 ± 0.15
- tissue to tissue ratio at 0.5 h ([9]; tumor and liver): 5.55 ± 0.63
- tissue to tissue ratio at 1 h ([9]; tumor and liver): 5.69 ± 0.88
- tissue to tissue ratio at 2.5 h ([9]; tumor and liver): 3.15 ± 0.74
- tissue to tissue ratio at 0.5 h ([9]; tumor and lung): 2.22 ± 0.45
- tissue to tissue ratio at 1 h ([9]; tumor and lung): 1.44 ± 0.31
- tissue to tissue ratio at 2.5 h ([9]; tumor and lung): 1.64 ± 0.01
- tissue to tissue ratio at 0.5 h ([9]; tumor and muscle): 10.8 ± 1.52
- tissue to tissue ratio at 1 h ([9]; tumor and muscle): 10.1 ± 1.22
- tissue to tissue ratio at 2.5 h ([9]; tumor and muscle): 3.47 ± 0.07
- tissue to tissue ratio at 0.5 h ([9]; tumor and pancreas): 12 ± 1.94
- tissue to tissue ratio at 1 h ([9]; tumor and pancreas): 6.06 ± 0.54
- tissue to tissue ratio at 2.5 h ([9]; tumor and pancreas): 3.96 ± 1.24
- tissue to tissue ratio at 0.5 h ([9]; tumor and spleen): 4.28 ± 0.4
- tissue to tissue ratio at 1 h ([9]; tumor and spleen): 2.63 ± 0.32
- tissue to tissue ratio at 2.5 h ([9]; tumor and spleen): 1.83 ± 0.16
- intact probe after incubation in PBS [10]: completely intact
- accumulation in cells at 37 °C compared to 4 °C [11]: 2–3 fold
- inhibition of cell uptake by excess c(RGDyK) ([11]; 4 °C, 1 h, 2 μg/well c(RGDyK)): 31.82%
- cell uptake (% of added radioactivity) ([11]; 4 °C, 15 min): 0.32 ± 0.02%
- cell uptake (% of added radioactivity) ([11]; 4 °C, 30 min): 0.41 ± 0.11%
- cell uptake (% of added radioactivity) ([11]; 4 °C, 60 min): 0.44 ± 0.05%
- cell uptake (% of added radioactivity) ([11]; 4 °C, 120 min): 0.51 ± 0.04%
- cell uptake (% of added radioactivity) ([11]; 37 °C, 15 min): 0.71 ± 0.07%
- cell uptake (% of added radioactivity) ([11]; 37 °C, 30 min): 0.90 ± 0.04%
- cell uptake (% of added radioactivity) ([11]; 37 °C, 60 min): 1.44 ± 0.04%
- cell uptake (% of added radioactivity) ([11]; 37 °C, 120 min): 1.50 ± 0.07%
